In ChEMBL document CHEMBL5143722, “Antimicrobial Peptides against Multidrug-Resistant Pseudomonas aeruginosa Biofilm from Cystic Fibrosis Patients” (J Med Chem, 2022):
Active and inactive are the calls of the source. No cut-off for these calls is given here.

Legend:
Pseudomonas aeruginosa [1] = assay: Induction of biofilm degradation of Pseudomonas aeruginosa clinical isolate PAO1 at sub MIC concentration incubated for 1 hr by crystal violet staining analysis; assay type: functional
How it was run: (§1)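 Bacteria at 1 × 10^6 CFU/mL in BM2 grown static at 37 °C for 24 h to form biofilm. Wells rinsed of unattached cells, then exposed for 1 h to serial peptide dilutions (1.56–50 μM). Washed, stained with 0.1% crystal violet, A590 read. Biomass given as % of untreated biofilm; no-bacteria wells as blanks. At least three biological repeats.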

Pseudomonas aeruginosa [2] = assay: Induction of biofilm degradation of Pseudomonas aeruginosa clinical isolate 99 at sub MIC concentration incubated for 1 hr by crystal violet staining analysis; assay type: functional; how it was run: as §1
Pseudomonas aeruginosa [3] = assay: Induction of biofilm degradation of Pseudomonas aeruginosa clinical isolate 52 at sub MIC concentration incubated for 1 hr by crystal violet staining analysis; assay type: functional; how it was run: as §1
Pseudomonas aeruginosa [4] = assay: Induction of biofilm degradation of Pseudomonas aeruginosa clinical isolate 29 at sub MIC concentration incubated for 1 hr by crystal violet staining analysis; assay type: functional; how it was run: as §1
Pseudomonas aeruginosa [5] = assay: Induction of biofilm degradation of Pseudomonas aeruginosa clinical isolate 46 at sub MIC concentration incubated for 1 hr by crystal violet staining analysis; assay type: functional; how it was run: as §1
Pseudomonas aeruginosa [6] = assay: Antibiofilm activity against Pseudomonas aeruginosa clinical isolate 46 in artificial sputum medium at 50 uM incubated for 24 hrs by resazurin staining based microtiter plate method; assay type: functional, organism-based
How it was run: (§2)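 Washed overnight culture set to OD ~0.05 in BM2, diluted 1:100 into artificial sputum medium (pH 6.9) in 24-well plates. Grown 3 days aerobically at 37 °C with agitation. Peptides (12.5–100 μM) added for 24 h with agitation. Biofilm disrupted by cellulase for 1 h at 37 °C. Resazurin 0.02% for 1–2 h, fluorescence ex 530/em 590 nm; viability as % of untreated wells.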

Pseudomonas aeruginosa [7] = assay: Antibiofilm activity against Pseudomonas aeruginosa clinical isolate 82 assessed as inhibition of biofilm formation at 1.56 uM incubated for 24 hrs by crystal violet staining based microtiter plate method; assay type: functional, organism-based
How it was run: (§3)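 Washed overnight cultures in BM2 medium at 1 × 10^6 CFU/mL with 2-fold serial peptide dilutions in a U-bottom 96-well plate. Incubated 24 h at 37 °C without agitation. Unattached cells washed off, then 0.1% crystal violet stain read at 590 nm. No-bacteria blanks. Biomass expressed as % of untreated biofilm. At least three biological repeats.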

Pseudomonas aeruginosa [8] = assay: Antibiofilm activity against Pseudomonas aeruginosa clinical isolate 25 assessed as inhibition of biofilm formation at 1.56 uM incubated for 24 hrs by crystal violet staining based microtiter plate method; assay type: functional, organism-based; how it was run: as §3
Pseudomonas aeruginosa [9] = assay: Antibiofilm activity against Pseudomonas aeruginosa clinical isolate 29 assessed as inhibition of biofilm formation at 1.56 uM incubated for 24 hrs by crystal violet staining based microtiter plate method; assay type: functional, organism-based; how it was run: as §3
Pseudomonas aeruginosa [10] = assay: Antibiofilm activity against Pseudomonas aeruginosa clinical isolate 172 assessed as inhibition of biofilm formation at 1.56 uM incubated for 24 hrs by crystal violet staining based microtiter plate method; assay type: functional, organism-based; how it was run: as §3
Pseudomonas aeruginosa [11] = assay: Bactericidal activity against Pseudomonas aeruginosa clinical isolate 46 derived from cystic fibrosis patient sputum assessed as killing rate at 10 uM measured after 1 hr by time-kill assay relative to control; assay type: functional
How it was run: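 Pooled CF patient sputum diluted 10-fold in 10 mM phosphate buffer (pH 7.0), centrifuged and 0.22 μm filtered. Bacteria at 10^6 CFU/mL in 10% sputum supernatant with 10 μM peptide for 1 h at 37 °C. Diluted and plated on LB agar; colonies counted against untreated plates.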

Pseudomonas aeruginosa [12] = assay: Induction of biofilm degradation of Pseudomonas aeruginosa clinical isolate 59 at 1.56 uM incubated for 1 hr by crystal violet staining analysis; assay type: functional; how it was run: as §1
Pseudomonas aeruginosa [13] = assay: Antibiofilm activity against Pseudomonas aeruginosa PAO1 in artificial sputum medium at 100 uM incubated for 24 hrs by resazurin staining based microtiter plate method; assay type: functional, organism-based; how it was run: as §2
Pseudomonas aeruginosa [14] = assay: Antibiofilm activity against Pseudomonas aeruginosa clinical isolate 53 assessed as inhibition of biofilm formation at 1.56 uM incubated for 24 hrs by crystal violet staining based microtiter plate method; assay type: functional, organism-based; how it was run: as §3
Pseudomonas aeruginosa [15] = assay: Antibiofilm activity against Pseudomonas aeruginosa clinical isolate 82 in artificial sputum medium at 50 uM incubated for 24 hrs by resazurin staining based microtiter plate method; assay type: functional, organism-based; how it was run: as §2

| SMILES | Activity (Pseudomonas aeruginosa [1]) | Activity (Pseudomonas aeruginosa [2]) | Activity (Pseudomonas aeruginosa [3]) | Activity (Pseudomonas aeruginosa [4]) | Activity (Pseudomonas aeruginosa [5]) | Activity (Pseudomonas aeruginosa [6]) | inhibition (Pseudomonas aeruginosa [7]) | inhibition (Pseudomonas aeruginosa [8]) | inhibition (Pseudomonas aeruginosa [9]) | inhibition (Pseudomonas aeruginosa [10]) | Activity (Pseudomonas aeruginosa [11]) | Activity (Pseudomonas aeruginosa [12]) | Activity (Pseudomonas aeruginosa [13]) | inhibition (Pseudomonas aeruginosa [14]) | Activity (Pseudomonas aeruginosa [15]) |
| --- | --- | --- | --- | --- | --- | --- | --- | --- | --- | --- | --- | --- | --- | --- | --- |
| CC(C)C[C@H](NC(=O)[C@H](CC(C)C)NC(=O)[C@H](CC(C)C)NC(=O)[C@H](CC(C)C)NC(=O)[C@H](CC(C)C)NC(=O)[C@H](CC(C)C)NC(=O)[C@H](CC(C)C)NC(=O)[C@H](CC(C)C)NC(=O)[C@H](CC(C)C)NC(=O)[C@H](CCCCN)NC(=O)[C@H](CCCCN)NC(=O)[C@@H](N)CCCCN)C(=O)N[C@@H](CCCCN)C(=O)N[C@@H](CCCCN)C(=O)N[C@@H](CCCCN)C(N)=O | Active | Active | Active | Active | Active |  |  |  |  |  |  |  |  |  |  |
| CC(C)C[C@H](NC(=O)[C@H](CC(C)C)NC(=O)[C@H](CCCCN)NC(=O)[C@H](CC(C)C)NC(=O)[C@H](CC(C)C)NC(=O)[C@H](CCCCN)NC(=O)[C@H](CCCCN)NC(=O)[C@H](CC(C)C)NC(=O)[C@H](CC(C)C)NC(=O)[C@H](CCCCN)NC(=O)[C@H](CCCCN)NC(=O)[C@H](CC(C)C)NC(=O)[C@H](CC(C)C)NC(=O)[C@H](CCCCN)NC(=O)[C@@H](N)CC(C)C)C(N)=O |  |  |  |  |  | Active | Active | Active | Active | Active | >97.91% | Active | Active | Active | Active |
